Experiments:
Assay type in all cases: cell-based
[1] = tested on: Oocyte; experiment: Allosteric modulation of alpha1beta2gamma2S GABAA receptor expressed in Xenopus laevis oocytes assessed as stimulation of GABA-induced chloride current at 100 uM by electrophysiology
Summary of the method: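 Two-microelectrode voltage clamp; GABA at EC3-10 (eliciting 3–10% of maximal current, determined at the start of each experiment). Test material applied for 1 min equilibration before GABA, then co-applied. Stimulation calculated as (I(GABA+Comp)/IGABA) − 1 at 100 µM, reported as %. Mean ± SE, n = 4–7 oocytes, at least two oocyte batches; oocytes with currents >3 µA discarded.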

[2] = tested on: Oocyte; experiment: Allosteric modulation of alpha1beta2gamma2S GABAA receptor expressed in Xenopus laevis oocytes assessed as stimulation of GABA-induced chloride current at 300 uM by electrophysiology
Summary of the method: (§1)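 Two-microelectrode voltage clamp of oocytes. GABA applied at EC3-10 (3-10% of maximal current), set at the start of each experiment. Compound pre-applied for 1 min before GABA. Enhancement taken as (I(GABA+Comp)/IGABA) - 1. Concentration-response data fitted to 1/[1 + (EC50/[Comp])nH]. Mean ± SE from ≥4 oocytes and ≥2 oocyte batches.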

[3] = (§2) Allosteric modulation of alpha1beta2gamma2S GABAA receptor expressed in Xenopus laevis oocytes assessed as stimulation of GABA-induced chloride current by electrophysiology; conditions: Oocyte; summary of the method: as §1
[4] = tested on: Oocyte; experiment: as §2; summary of the method: as §1

Row | SMILES | Activity [1] | Activity [2] | EC50 [3] | Activity [4]
1 | C[C@@H]1C[C@@H]2O[C@@]3(O[C@@H]2C(C)(C)O)[C@H](O)[C@@]2(C)[C@@H]4CC[C@H]5C(C)(C)[C@@H](O)CC[C@@]56C[C@@]46CC[C@]2(C)[C@@H]13 | 104% | – | – | –
2 | CC(=O)O[C@H](C[C@@H](C)[C@H]1C(=O)[C@H](O)[C@@]2(C)[C@@H]3CC[C@H]4C(C)(C)[C@@H](O)CC[C@@]45C[C@@]35CC[C@]12C)[C@H]1OC1(C)C | 64% | – | – | –
3 | CC(=O)O[C@H](C[C@@H](C)[C@H]1C(=O)[C@H](O)[C@@]2(C)[C@@H]3CC[C@H]4C(C)(C)[C@@H](O[C@@H]5OC[C@@H](O)[C@H](O)[C@H]5O)CC[C@@]45C[C@@]35CC[C@]12C)[C@H]1OC1(C)C | 1690% | 1950% | 27 µM | Dose-dependent effect
4 | C[C@@H]1C[C@@H]2O[C@@]3(O[C@@H]2C(C)(C)O)[C@H](O)[C@@]2(C)[C@@H]4CC[C@H]5C(C)(C)[C@@H](O[C@@H]6OC[C@@H](O)[C@H](O)[C@H]6O)CC[C@@]56C[C@@]46CC[C@]2(C)[C@@H]13 | 189% | 256% | 28 µM | Dose-dependent effect
5 | CC(=O)O[C@@H]1C[C@@]23C[C@@]24CC[C@H](O)C(C)(C)[C@@H]4CC[C@H]3[C@]2(C)C[C@@H]3O[C@]4(C[C@@H](C)[C@@H]3[C@@]12C)O[C@H](O)[C@@]1(C)O[C@H]41 | 126% | – | – | –
6 | CC(=O)O[C@@H]1C[C@@]23C[C@@]24CC[C@H](O[C@@H]2OC[C@@H](O)[C@H](O)[C@H]2O)C(C)(C)[C@@H]4CC[C@H]3[C@]2(C)C[C@@H]3O[C@]4(C[C@@H](C)[C@@H]3[C@@]12C)O[C@H](O)[C@@]1(C)O[C@@H]41 [ACTEIN] | 305% | 378% | 36 µM | Dose-dependent effect
7 | CC(=O)OC(C)(C)[C@H]1O[C@@]23O[C@H]1C[C@@H](C)[C@@H]2[C@@]1(C)CC[C@@]24C[C@@]25CC[C@H](O[C@@H]2OC[C@H](O)[C@H](O)[C@H]2O)C(C)(C)[C@@H]5CC[C@H]4[C@]1(C)[C@H]3O | 271% | 289% | 26 µM | Dose-dependent effect

— ChEMBL document CHEMBL1649354, “Bioactivity-guided isolation of GABA(A) receptor modulating constituents from the rhizomes of Actaea racemosa” (J Nat Prod, 2010)
